Source: ChEMBL document CHEMBL1909525, “Synthesis and anticonvulsant activity of novel 2,6-diketopiperazine derivatives. Part 1: perhydropyrrole[1,2-a]pyrazines” (Eur J Med Chem, 2011)
Activity calls are given as the source filed them. No cut-off for these calls is given here.

Columns and labels:
Mus musculus [1] = experiment: Anticonvulsant activity in albino Carworth Farms No.1 mouse assessed as protection against subcutaneous metrazol-induced seizure at 100 mg/kg, ip after 4 hrs; type: functional, organism-based; set-up: dose 100 mg/kg
In short: (§1)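 Mouse scMET test. Compound given i.p. (30, 100 or 300 mg/kg) in 0.5% methylcellulose. Pentylenetetrazole 85 mg/kg (CD97) given s.c. at 0.5 or 4 h, then mice observed for 30 min. Protection is absence of clonic spasms; scored as protected/tested.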

Mus musculus [2] = experiment: Anticonvulsant activity in albino Carworth Farms No.1 mouse assessed as protection against subcutaneous metrazol-induced seizure at 300 mg/kg, ip after 0.5 hrs; type: functional, organism-based; set-up: dose 300 mg/kg; in short: as §1
[3] = Neurotoxicity in po dosed albino Sprague-Dawley rat assessed as motor impairment after 0.25 hrs by rotarod test; type: toxicity, organism-based; settings: in vivo
In short: (§2)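 Rats dosed orally, compound in 0.5% methylcellulose. MES at 150 mA, 60 Hz, 0.2 s; scMET with pentylenetetrazole 70 mg/kg s.c. plus 30 min observation; rotorod for toxicity.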

Mus musculus [4] = experiment: Anticonvulsant activity in albino Carworth Farms No.1 mouse assessed as protection against electric-current for 3 secs-induced seizure at 100 mg/kg, ip after 0.25 hrs by 6Hz minimal clonic seizure test; type: functional, organism-based; set-up: dose 100 mg/kg
In short: (§3)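 6 Hz psychomotor seizure test in mice. Compound given i.p. as a suspension in 0.5% methylcellulose. Corneal stimulation at 32 mA, 0.2-ms monopolar rectangular pulses at 6 Hz for 3 s, from a constant-current device. Tests run 0.25–4 h after dosing. A mouse counted as protected if it resumed normal exploratory behaviour within 10 s; scored as protected/tested.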

Rattus norvegicus [5] = organism: Rattus norvegicus; experiment: Protective index, ratio of TD50 for albino Sprague-Dawley rat to ED50 for albino Sprague-Dawley rat by maximal electroshock-induced seizure test; type: functional
Mus musculus [6] = experiment: Anticonvulsant activity in albino Carworth Farms No.1 mouse assessed as protection against electric-current for 3 secs-induced seizure at 100 mg/kg, ip after 4 hrs by 6Hz minimal clonic seizure test; type: functional, organism-based; set-up: dose 100 mg/kg; in short: as §3
Mus musculus [7] = experiment: Anticonvulsant activity in albino Carworth Farms No.1 mouse assessed as protection against maximal electroshock-induced seizure at 300 mg/kg, ip after 4 hrs; type: functional, organism-based; set-up: dose 300 mg/kg
In short: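 Mouse MES test with compound given i.p. (30, 100 or 300 mg/kg) in 0.5% methylcellulose; tested at 0.5 and 4 h. Corneal stimulus of 50 mA at 60 Hz for 0.2 s, electrodes primed with 0.5% butacaine in 0.9% NaCl. Protection is abolition of hindlimb tonic extension; scored as protected/tested.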

Mus musculus [8] = experiment: Anticonvulsant activity in albino Carworth Farms No.1 mouse assessed as protection against subcutaneous metrazol-induced seizure at 30 mg/kg, ip after 0.5 hrs; type: functional, organism-based; set-up: dose 30 mg/kg; in short: as §1
Mus musculus [9] = experiment: Anticonvulsant activity in albino Carworth Farms No.1 mouse assessed as protection against electric-current for 3 secs-induced seizure at 75 mg/kg, ip after 2 hrs by 6Hz minimal clonic seizure test; type: functional, organism-based; set-up: dose 75 mg/kg; in short: as §3
[10] = Neurotoxicity in ip dosed albino Carworth Farms No.1 mouse assessed as motor impairment after 0.25 hrs by rotarod test; type: toxicity, organism-based; settings: Carworth Farms No.1 (albino), in vivo
In short: (§4)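 Mouse quantification at the time of peak effect, compound given i.p. in 0.5% methylcellulose. Groups of at least eight mice received varied doses until at least two points fell between 100 and 0% response. PI = TD50/ED50 MES.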

Mus musculus [11] = experiment: Anticonvulsant activity in albino Carworth Farms No.1 mouse assessed as protection against electric-current for 3 secs-induced seizure at 100 mg/kg, ip after 2 hrs by 6Hz minimal clonic seizure test; type: functional, organism-based; set-up: dose 100 mg/kg; in short: as §3
Mus musculus [12] = experiment: Neurotoxicity in albino Carworth Farms No.1 mouse assessed as motor impairment at 300 mg/kg, ip after 0.5 hrs by rotarod test; type: toxicity, organism-based; set-up: dose 300 mg/kg, route intraperitoneal; settings: in vivo
In short: (§5)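 Rotorod neurotoxicity in mice at 6 r.p.m. Compound given i.p. (30, 100, 300 mg/kg) in 0.5% methylcellulose; tested at 30 min and 4 h. Impairment is inability to keep equilibrium on the rod for a given time; scored as impaired/tested.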

Rattus norvegicus [13] = experiment: Toxicity in albino Sprague-Dawley rat pilocarpine-induced status epilepticus model assessed as change in body weight in non-protected rat at 130 mg/kg, ip measured after 24 hrs of time from first stage 3 seizures; type: organism-based; set-up: dose 130 mg/kg, route intraperitoneal; settings: in vivo
In short: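 Male albino Sprague-Dawley rats (150–180 g) received compound i.p., then a pilocarpine challenge immediately (0 min) or 30 min after treatment. The outcome was protection or no protection from seizures, scored as number protected/number tested. Average body weight change (g) ± S.E.M. was reported separately for protected and non-protected rats.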

Mus musculus [14] = experiment: Neurotoxicity in albino Carworth Farms No.1 mouse assessed as motor impairment at 30 mg/kg, ip after 4 hrs by rotarod test; type: toxicity, organism-based; set-up: dose 30 mg/kg, route intraperitoneal; settings: in vivo; in short: as §5
Rattus norvegicus [15] = organism: Rattus norvegicus; experiment: Inhibition of voltage-gated sodium channel in Wistar rat cerebral prefrontal coronal slices assessed as decrease of […] current-induced current amplitude at 100 uM after 5 mins by whole cell voltage clamp method (reference value: 8 +/- 2.3%); set-up: scale not given: the % may be the effect or the level left
Rattus norvegicus [16] = organism: Rattus norvegicus; experiment: Inhibition of voltage-gated sodium channel in Wistar rat cerebral prefrontal coronal slices assessed as decrease of […] current-induced current amplitude at 10 uM after 5 mins by whole cell voltage clamp method (reference value: 4.2%); set-up: scale not given: the % may be the effect or the level left
Rattus norvegicus [17] = organism: Rattus norvegicus; experiment: Activation of voltage-gated sodium channel in Wistar rat cerebral prefrontal coronal slices assessed as increase of 0.1 Hz current-induced current amplitude at 10 uM after 5 mins by whole cell voltage clamp method
In short: (§6)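 Whole-cell voltage clamp on mechanically dispersed mPFC cells from coronal prefrontal slices of 3-week-old male Wistar rats. Bath: TEA-OH 90, NaCl 30, HEPES 10, MgCl2 2, CaCl2 2, glucose 15 mM, pH 7.4. Na+ currents evoked at 0.1 Hz by a step to -20 mV (30 ms) after a -100 mV prepulse (1000 ms). Amplitude compared before and after 5 min compound application; n = 3.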

Mus musculus [18] = organism: Mus musculus; experiment: Protective index, ratio of TD50 for albino Carworth Farms No.1 mouse to ED50 for albino Carworth Farms No.1 mouse by maximal electroshock-induced seizure test; type: functional; in short: as §4
Mus musculus [19] = experiment: Anticonvulsant activity in albino Carworth Farms No.1 mouse assessed as protection against subcutaneous metrazol-induced seizure at 100 mg/kg, ip after 0.5 hrs; type: functional, organism-based; set-up: dose 100 mg/kg; in short: as §1
Rattus norvegicus [20] = organism: Rattus norvegicus; experiment: Inhibition of voltage-gated sodium channel in Wistar rat cerebral prefrontal coronal slices assessed as decrease of 0.1 Hz current-induced current amplitude at 10 to 100 uM after 5 mins by whole cell voltage clamp method; in short: as §6
Rattus norvegicus [21] = experiment: Anticonvulsant activity in po dosed albino Sprague-Dawley rat assessed as protection against maximal electroshock-induced seizure after 0.25 hrs; type: functional; in short: as §2
Rattus norvegicus [22] = organism: Rattus norvegicus; experiment: Activation of voltage-gated sodium channel in Wistar rat cerebral prefrontal coronal slices assessed as increase of 0.1 Hz current-induced current amplitude at 100 uM after 5 mins by whole cell voltage clamp method; in short: as §6
Mus musculus [23] = experiment: Neurotoxicity in albino Carworth Farms No.1 mouse assessed as motor impairment at 300 mg/kg, ip after 4 hrs by rotarod test; type: toxicity, organism-based; set-up: dose 300 mg/kg, route intraperitoneal; settings: in vivo; in short: as §5
Mus musculus [24] = experiment: Toxicity in albino Carworth Farms No.1 mouse assessed as sedation at 300 mg/kg, ip after 0.5 hrs by rotarod test; type: organism-based; set-up: dose 300 mg/kg, route intraperitoneal; settings: in vivo
In short: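 Mice (18–25 g) were given 30, 100 or 300 mg/kg i.p. in 0.5% (v/v) aqueous methylcellulose. Neurotoxicity was checked on a 6 r.p.m. rotorod 30 min and 4 h after dosing and scored as inability to keep equilibrium. Death following tonic extension and sedation were recorded as observations (number of animals/number tested).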

SMILES: O=C1NC(=O)[C@@H]2CCCN2[C@H]1c1ccccc1
- Activity (Mus musculus [1]): inactive
- Activity (Mus musculus [2]): inactive
- TD50 at 0.25 h [3]: > 500 mg/kg
- Activity (Mus musculus [4]): Active
- Ratio TD50/ED50 (Rattus norvegicus [5]): >12.6
- Activity (Mus musculus [6]): inactive
- Activity (Mus musculus [7]): inactive
- Activity (Mus musculus [8]): inactive
- Activity (Mus musculus [9]): inactive
- TD50 at 0.25 h [10]: 122 mg/kg
- Activity (Mus musculus [11]): inactive
- Activity (Mus musculus [12]): Non-toxic
- Activity (Rattus norvegicus [13]): -22.5 g
- Activity (Mus musculus [14]): Non-toxic
- Activity (Rattus norvegicus [15]): 14.1%
- Activity (Rattus norvegicus [16]): 5.3%
- Activity (Rattus norvegicus [17]): 3%
- Ratio TD50/ED50 (Mus musculus [18]): 1.7
- Activity (Mus musculus [19]): inactive
- inhibition (Rattus norvegicus [20]): inactive
- ED50 (Rattus norvegicus [21]): 39.7 mg/kg
- Activity (Rattus norvegicus [22]): 8.4%
- Activity (Mus musculus [23]): Non-toxic
- Activity (Mus musculus [24]): Toxic
